# Calls of active or inactive are those of the source. The rule behind the calls is not given here.
# Tests used:
# MDA-MB-231 [1] = test: Potentiation of doxorubicin-induced cytotoxicity against p53 CRISPR-Cas9 knockout human MDA-MB-231 cells assessed as decrease in cell viability at 10 uM after 72 hrs by CellTiter 96 AQueous one solution cell proliferation assay; type: functional, cell-based
# How it was run: (§1)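 Seeded 3000–4000 cells/well, 20 h growth, then a range of doxorubicin concentrations alone or combined with 10 μM compound in 10% FBS medium for 72 h (DMSO vehicle). Viability by CellTiter 96 AQueous One at 490 nm versus untreated cells; triplicate wells, mean ± SEM of three independent experiments.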
# U2OS [2] = test: Potentiation of doxorubicin-induced cytotoxicity against human U2OS cells assessed as decrease in cell viability at 10 uM after 72 hrs by CellTiter 96 AQueous one solution cell proliferation assay; type: functional, cell-based; how it was run: as §1
# Homo sapiens [3] = species on record: Homo sapiens; test: Inhibition of Pgp in human A549/DXR cells assessed as reduction in calcein-AM efflux after 1 hr by fluorescence assay
# Homo sapiens [4] = species on record: Homo sapiens; test: Cytotoxicity against human A549/DXR cells assessed as reduction in cell viability after 72 hrs by CellTiter 96 AQueous one solution cell proliferation assay; type: functional, cell-based
# How it was run: (§2)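 Cells seeded at 3000–4000 per well and grown 20 h, then medium replaced by 10% fetal bovine serum medium with test compound for 72 h. Viability read by MTS-type (CellTiter 96 AQueous One) absorbance at 490 nm, relative to untreated control cells; triplicate wells per condition.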
# A549 [5] = test: Cytotoxicity against human A549 cells assessed as reduction in cell viability after 72 hrs by CellTiter 96 AQueous one solution cell proliferation assay; type: cell-based; conditions: A549, 72 h; how it was run: as §2
# SAOS-2 = test: Potentiation of doxorubicin-induced cytotoxicity against p53 null human Saos2 cells assessed as decrease in cell viability at 10 uM after 72 hrs by CellTiter 96 AQueous one solution cell proliferation assay; type: functional, cell-based; how it was run: as §1
# HCT-116 [6] = test: Cytotoxicity against human HCT116 cells harboring wild type p53 assessed as reduction in cell viability after 72 hrs by CellTiter 96 AQueous one solution cell proliferation assay; type: cell-based; conditions: HCT-116, 72 h; how it was run: as §2
# MDA-MB-231 [7] = test: Cytotoxicity against human MDA-MB-231 cells harboring p53 R280K mutant assessed as reduction in cell viability after 72 hrs by CellTiter 96 AQueous one solution cell proliferation assay; type: cell-based; conditions: MDA-MB-231, 72 h; how it was run: as §2
# A549 [8] = test: Potentiation of doxorubicin-induced cytotoxicity against human A549 cells assessed as decrease in cell viability at 10 uM after 72 hrs by CellTiter 96 AQueous one solution cell proliferation assay; type: functional, cell-based; how it was run: as §1
# U2OS [9] = test: Cytotoxicity against human U2OS cells assessed as reduction in cell viability after 72 hrs by CellTiter 96 AQueous one solution cell proliferation assay; type: cell-based; how it was run: as §2
# A549 [10] = test: Inhibition of calcein-AM efflux in human A549 cells at 10 uM after 1 hr by fluorescence assay; type: functional, cell-based
# How it was run: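 Vybrant multidrug resistance kit: 500 000 cells/well cultured overnight, triplicate cultures pretreated 1 h with compound (verapamil 50 μg/mL, cyclosporine A 25 μg/mL as positive controls), then 0.25 μM calcein-AM for 30 min. Cells washed twice in cold medium; intracellular calcein fluorescence read at ex 494/em 517 nm, expressed as percent calcein retention.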
# HCT-116 [11] = test: Cytotoxicity against p53 null human HCT116 cells assessed as reduction in cell viability after 72 hrs by CellTiter 96 AQueous one solution cell proliferation assay; type: cell-based; conditions: HCT-116, 72 h; how it was run: as §2
Structure (SMILES),Activity (MDA-MB-231 [1]),Activity (U2OS [2]),inhibition (Homo sapiens [3]),Activity (Homo sapiens [4]),IC50 (A549 [5]),Activity (SAOS-2),IC50 (HCT-116 [6]),IC50 (MDA-MB-231 [7]),Activity (A549 [8]),IC50 (U2OS [9]),inhibition (A549 [10]),IC50 (HCT-116 [11])
C=CC(C)(C)c1[nH]c2ccccc2c1C[C@H](NC(=O)[C@@H](O)Cc1ccccc1)C(=O)O,Active,Active,Dose-dependent effect,Dose-dependent effect,> 50 µM,Active,> 50 µM,> 50 µM,Active,> 50 µM,Active,> 50 µM
C=CC(C)(C)[C@]12Nc3c(O)cccc3[C@@]1(O)C[C@H]1C(=O)O[C@@H](Cc3ccccc3)C(=O)N12,Active,Active,Dose-dependent effect,Dose-dependent effect,> 50 µM,Active,> 50 µM,> 50 µM,Active,> 50 µM,Active,> 50 µM
C=CC(C)(C)[C@]1(C[C@H](NC(=O)[C@@H](O)Cc2ccccc2)C(=O)O)C(=O)Nc2c(O)cccc21,Active,Active,Dose-dependent effect,Dose-dependent effect,> 50 µM,Active,> 50 µM,> 50 µM,Active,> 50 µM,Active,> 50 µM
